ChEMBL document CHEMBL3244009, “Potential steroidal antiestrogens” (1977)

Columns and labels:
[1] = target: T1, Estrogen receptor (Mus musculus) (UniProt P19785); test: Displacement of [6,7-3H]-17beta-estadiol from estrogen receptor in Tuck No. 1 mouse uterine cytosol at 3.16 molar ratio of compound/radioligand incubated 15 mins prior to radioligand addition measured after 1 hr by liquid scintillation counting relative to control; details: Uterus
T1 sequence (whole entry): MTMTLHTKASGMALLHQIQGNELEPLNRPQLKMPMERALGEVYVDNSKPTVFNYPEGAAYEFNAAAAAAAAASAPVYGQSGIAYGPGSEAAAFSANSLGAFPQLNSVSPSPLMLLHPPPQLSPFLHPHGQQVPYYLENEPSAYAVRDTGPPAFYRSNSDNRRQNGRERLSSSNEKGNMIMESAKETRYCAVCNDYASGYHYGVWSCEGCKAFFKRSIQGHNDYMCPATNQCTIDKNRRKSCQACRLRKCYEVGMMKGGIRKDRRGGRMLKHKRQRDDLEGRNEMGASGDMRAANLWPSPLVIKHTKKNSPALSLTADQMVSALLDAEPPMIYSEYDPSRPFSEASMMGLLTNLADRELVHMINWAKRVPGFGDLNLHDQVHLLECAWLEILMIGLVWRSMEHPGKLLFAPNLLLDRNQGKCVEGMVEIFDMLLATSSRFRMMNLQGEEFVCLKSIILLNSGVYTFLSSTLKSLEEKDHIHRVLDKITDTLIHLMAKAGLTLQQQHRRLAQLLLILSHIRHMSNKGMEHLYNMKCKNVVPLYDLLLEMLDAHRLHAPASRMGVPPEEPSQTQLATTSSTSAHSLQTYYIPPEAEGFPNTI
Outline: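 Uteri from Tuck No. 1 mice (6 weeks old, ovariectomized, used 1 week later) pulverized and homogenized at 4 °C in 0.01 M Tris pH 7.4 with EDTA and dithiothreitol; 105000g, 1 h cytosol. Compound preincubated with cytosol 15 min at 5-7 °C, then [6,7-3H]-estradiol added for 1 h. 10-30% sucrose gradients spun 275000g, 15 h; % inhibition computed from 8S-peak cpm normalized to total gradient cpm versus control.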

[2] = target: T1, Estrogen receptor (Mus musculus); test: Displacement of [6,7-3H]-17beta-estadiol from estrogen receptor in Tuck No. 1 mouse uterine cytosol at 10 molar ratio of compound/radioligand incubated 15 mins prior to radioligand addition measured after 1 hr by liquid scintillation counting relative to control; details: Uterus
Outline: (§1)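 Uterine cytosol is the 105 000g, 1 h, 4-5 °C supernatant of homogenates from mice ovariectomized one week earlier, prepared in Tris 0.01 M pH 7.4 with EDTA and DTT. Compound is preincubated with cytosol 15 min at 5-7 °C, then [6,7-3H]-estradiol (0.5 × 10^-12 g mol) is added for 1 h. Samples are run on 10-30% sucrose gradients. Inhibition is calculated from 8S-peak cpm normalized to total cpm versus control.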

[3] = test system: Mus musculus; test: Antiestrogenic activity in immature Tuck No. 1 mouse assessed as reduction of 17beta-estradiol-induced mean uterine weight at 10 molar ratio of compound/17beta-estradiol, sc qd for 3 days (reference value: 25.5 +/- 1.9 mg); assay type: functional
[4] = test system: Rattus norvegicus; test: Antiestrogenic activity in immature Wistar rat assessed as reduction of 17beta-estradiol-induced mean uterine weight at 10 molar ratio of compound/17beta-estradiol, sc qd for 3 days (reference value: 64.4 +/- 3.5 mg); assay type: functional
Outline: (§2)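 Immature Wistar rats, randomized into groups of 5-6, injected sc daily for 3 days with arachis oil vehicle, 17β-estradiol alone or estradiol plus test compound. Estradiol and compound are given as two separate injections. Estradiol total dose […]. Read-out is uterine weight, reported as mean ± SEM in mg.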

[5] = target: T1, Estrogen receptor (Mus musculus); test: Displacement of [6,7-3H]-17beta-estadiol from estrogen receptor in Tuck No. 1 mouse uterine cytosol at 1 molar ratio of compound/radioligand incubated 15 mins prior to radioligand addition measured after 1 hr by liquid scintillation counting relative to control; details: Uterus; outline: as §1
[6] = target: T1, Estrogen receptor (Mus musculus); test: Displacement of [6,7-3H]-17beta-estadiol from estrogen receptor in Tuck No. 1 mouse uterine cytosol at 1000 molar ratio of compound/radioligand incubated 15 mins prior to radioligand addition measured after 1 hr by liquid scintillation counting relative to control; details: Uterus; outline: as §1
[7] = target: T1, Estrogen receptor (Mus musculus); test: Displacement of [6,7-3H]-17beta-estadiol from estrogen receptor in Tuck No. 1 mouse uterine cytosol at 100 molar ratio of compound/radioligand incubated 15 mins prior to radioligand addition measured after 1 hr by liquid scintillation counting relative to control; details: Uterus; outline: as §1
[8] = test system: Rattus norvegicus; test: Antiestrogenic activity in immature Wistar rat assessed as reduction of 17beta-estradiol-induced mean uterine weight at 200 molar ratio of compound/17beta-estradiol, sc qd for 3 days (reference value: 64.4 +/- 3.5 mg); assay type: functional; outline: as §2
[9] = test system: Mus musculus; test: Antiestrogenic activity in immature Tuck No. 1 mouse assessed as reduction of 17beta-estradiol-induced mean uterine weight at 1000 molar ratio of compound/17beta-estradiol, sc qd for 3 days (reference value: 25.5 +/- 1.9 mg); assay type: functional
[10] = test system: Rattus norvegicus; test: Antiestrogenic activity in immature Wistar rat assessed as reduction of 17beta-estradiol-induced mean uterine weight at 3.16 molar ratio of compound/17beta-estradiol, sc qd for 3 days (reference value: 64.4 +/- 3.5 mg); assay type: functional; outline: as §2
[11] = test system: Mus musculus; test: Antiestrogenic activity in immature Tuck No. 1 mouse assessed as reduction of 17beta-estradiol-induced mean uterine weight at 100 molar ratio of compound/17beta-estradiol, sc qd for 3 days (reference value: 25.5 +/- 1.9 mg); assay type: functional

C[C@]12CC[C@@H]3c4ccc(O)cc4C(=O)C[C@H]3[C@@H]1CC[C@@H]2O
Activity [1]: 38%

C[C@]12CC[C@@H]3c4ccc(O)cc4C(c4ccccc4)=C[C@H]3[C@@H]1CC[C@@H]2O
Activity [1]: 13% | Activity [2]: 3% | Activity [3]: 28.6 mg | Activity [4]: 74.1 mg | Activity [5]: 66%

Cc1cc(O)cc2c1[C@H]1CC[C@]3(C)[C@@H](O)CC[C@H]3[C@@H]1C=C2c1ccccc1
Activity [6]: 18% | Activity [7]: 87% | Activity [8]: 97.1 mg | Activity [9]: 32.9 mg

CCN(CC)CCOc1ccc2c(c1)C(Cc1ccccc1)=C[C@@H]1[C@@H]2CC[C@]2(C)[C@@H](O)CC[C@@H]12
Activity [6]: 89%

C[C@]12CC[C@@H]3c4ccc(O)cc4/C(=N\N4C(=N)SCC4=O)C[C@H]3[C@@H]1CC[C@@H]2O
Activity [2]: 84% | Activity [3]: 28.4 mg

CN(C)CCOc1ccc2c(c1)C(=O)C[C@@H]1[C@@H]2CC[C@]2(C)[C@@H](O)CC[C@@H]12
Activity [6]: 66%

Cc1cc(OCCN(C)C)cc2c1[C@H]1CC[C@]3(C)[C@@H](O)CC[C@H]3[C@@H]1C=C2c1ccccc1
Activity [6]: 88%

CCN(CC)CCOc1ccc2c(c1)C(c1ccccc1)=C[C@@H]1[C@@H]2CC[C@]2(C)[C@@H](O)CC[C@@H]12
Activity [6]: 101%

Cc1cc(O)cc2c1[C@H]1CC[C@]3(C)[C@@H](O)CC[C@H]3[C@@H]1CC2=O
Activity [6]: 14% | Activity [7]: 38%

CN(C)CCOc1ccc2c(c1)C(c1ccccc1)=C[C@@H]1[C@@H]2CC[C@]2(C)[C@@H](O)CC[C@@H]12
Activity [6]: 103%

C[C@]12CC[C@@H]3c4ccc(O)cc4/C(=N\NC(N)=S)C[C@H]3[C@@H]1CC[C@@H]2O
Activity [10]: 77.7 mg | Activity [11]: 34.3 mg | Activity [2]: 54%
